Assay results: ChEMBL document CHEMBL1136634, “Synthesis and photoreactivity of caged blockers for glutamate transporters” (Bioorg Med Chem Lett, 2003)

What was measured:
[1] = Half-life was determined; format: ADME; conditions: human
[2] = Glutamate uptake inhibition assay on glutamate transporters (excitatory amino acid transporters EAAT2) stably expressed on MDCK cells before U.V radiation; format: cell-based; conditions: Canis lupus familiaris
[3] = Glutamate uptake inhibition assay on glutamate transporters (excitatory amino acid transporters EAAT2) stably expressed on MDCK cells after 10 min U.V irradiation; format: cell-based; conditions: Canis lupus familiaris, light or radiation study
Outline: (§1)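 Before assay, caged compound in PBS(+) (1 mM CaCl2, 1 mM MgCl2, pH 7.4) was held in 1 mm quartz cuvettes in a dark box and irradiated with a 365 nm UV hand lamp at room temperature. Relative specific uptake came from three experiments, and IC50 was derived.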

[4] = Glutamate uptake inhibition assay on glutamate transporters (excitatory amino acid transporters EAAT2) stably expressed on MDCK cells after 1 min U.V irradiation; format: cell-based; conditions: Canis lupus familiaris, light or radiation study; outline: as §1
[5] = Glutamate uptake inhibition assay on glutamate transporters (excitatory amino acid transporters EAAT2) stably expressed on MDCK cells after 20 min U.V irradiation; format: cell-based; conditions: Canis lupus familiaris, light or radiation study; outline: as §1
[6] = Glutamate uptake inhibition assay on glutamate transporters (excitatory amino acid transporters EAAT2) stably expressed on MDCK cells after 5 min U.V irradiation; format: cell-based; conditions: Canis lupus familiaris, light or radiation study; outline: as §1
[7] = Glutamate uptake inhibition assay on EAAT2 stably expressed on MDCK cells; format: cell-based, Canis lupus familiaris

SMILES | half-life [1] | IC50 [2] | IC50 ([7]; Canis lupus familiaris, MDCK) | further results
N[C@H](C(=O)OCc1cc(=O)oc2cc(OCC(=O)O)ccc12)[C@H](OCc1ccccc1)C(=O)O | 3.7 min | 124 µM |  | IC50 [3]: 7 µM; IC50 [4]: 24 µM; IC50 [5]: 5.6 µM; IC50 [6]: 8.6 µM
COc1ccc2c(COC(=O)[C@@H](N)[C@H](OCc3ccccc3)C(=O)O)cc(=O)oc2c1 | 3.9 min |  | 124 µM | 
N[C@H](C(=O)O)[C@H](OCc1ccccc1)C(=O)O |  | 1.3 µM |  | 
COc1cc(C(C)OC(=O)[C@@H](N)[C@H](OCc2ccccc2)C(=O)O)c([N+](=O)[O-])cc1OC (stereo in doubt; 3a) |  |  |  | T1/2 [1]: 57.2 min; IC50 ([7]; mdck): 103 µM
COc1cc(C(C)OC(=O)[C@@H](N)[C@H](OCc2ccccc2)C(=O)O)c([N+](=O)[O-])cc1OC (stereo in doubt; 3b) | 45.2 min |  | 111 µM | 
